Test results from ChEMBL document CHEMBL5705905, “Pharmacological targeting of kinases MST1 and MST2 augments tissue repair and regeneration” (Sci Transl Med, 2016).
Active and inactive are the calls of the source. The rule behind the calls is not given here.

Tests used:
[1] = molecular target: T1, Serine/threonine-protein kinase 4 (Homo sapiens, UniProt Q13043); test: Inhibition of recombinant His-tagged full-length MST1 (unknown origin) expressing in Escherichia coli assessed as MOB1a phosphorylation level incubated for 30 min in the presence of 10 uM ATP by immunoblot analysis
T1 sequence (Q13043 whole entry): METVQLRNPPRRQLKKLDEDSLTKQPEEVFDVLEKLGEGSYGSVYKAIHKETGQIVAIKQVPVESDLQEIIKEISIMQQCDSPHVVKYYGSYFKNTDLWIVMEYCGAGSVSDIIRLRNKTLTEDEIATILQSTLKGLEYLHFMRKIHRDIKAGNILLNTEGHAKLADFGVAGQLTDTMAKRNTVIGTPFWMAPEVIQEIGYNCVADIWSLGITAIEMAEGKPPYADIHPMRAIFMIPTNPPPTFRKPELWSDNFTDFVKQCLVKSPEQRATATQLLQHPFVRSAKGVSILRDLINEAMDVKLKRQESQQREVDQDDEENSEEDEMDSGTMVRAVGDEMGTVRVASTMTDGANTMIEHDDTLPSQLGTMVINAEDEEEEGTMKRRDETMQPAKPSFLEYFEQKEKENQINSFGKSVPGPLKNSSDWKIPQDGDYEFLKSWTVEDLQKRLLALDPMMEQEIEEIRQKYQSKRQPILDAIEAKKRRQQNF

[2] = tested on: Tyrosine-protein kinase ABL1 (Homo sapiens), P00519 [F317L]; test: Inhibition of ABL1 F317L mutant (unknown origin) assessed as remaining activity at 1 uM by Kinome scan method relative to control
Outline: (§1)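 Active-site-dependent competition-binding (KINOMEscan) panel of 468 kinases, test compound at 1 μM (from a 10 mM DMSO stock). Read-out is ctrl% = (test signal − positive control signal)/(negative control signal − positive control signal) × 100. DMSO is the negative control (100%) and a control compound is the positive control (0%). Lower ctrl% means tighter binding.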

[3] = molecular target: 3-phosphoinositide-dependent protein kinase 1 (Homo sapiens) (UniProt O15530); test: Inhibition of PDPK1 (unknown origin) assessed as remaining activity at 1 uM by Kinome scan method relative to control
[4] = tested on: Phosphatidylinositol 4,5-bisphosphate 3-kinase catalytic subunit alpha isoform (Homo sapiens), P42336 [H1047Y]; test: Inhibition of PIK3CA H1047Y mutant (unknown origin) assessed as remaining activity at 1 uM by Kinome scan method relative to control
Chain of Phosphatidylinositol 4,5-bisphosphate 3-kinase catalytic subunit alpha isoform (Homo sapiens), P42336 [H1047Y] (P42336 whole entry H1047Y, canonical isoform): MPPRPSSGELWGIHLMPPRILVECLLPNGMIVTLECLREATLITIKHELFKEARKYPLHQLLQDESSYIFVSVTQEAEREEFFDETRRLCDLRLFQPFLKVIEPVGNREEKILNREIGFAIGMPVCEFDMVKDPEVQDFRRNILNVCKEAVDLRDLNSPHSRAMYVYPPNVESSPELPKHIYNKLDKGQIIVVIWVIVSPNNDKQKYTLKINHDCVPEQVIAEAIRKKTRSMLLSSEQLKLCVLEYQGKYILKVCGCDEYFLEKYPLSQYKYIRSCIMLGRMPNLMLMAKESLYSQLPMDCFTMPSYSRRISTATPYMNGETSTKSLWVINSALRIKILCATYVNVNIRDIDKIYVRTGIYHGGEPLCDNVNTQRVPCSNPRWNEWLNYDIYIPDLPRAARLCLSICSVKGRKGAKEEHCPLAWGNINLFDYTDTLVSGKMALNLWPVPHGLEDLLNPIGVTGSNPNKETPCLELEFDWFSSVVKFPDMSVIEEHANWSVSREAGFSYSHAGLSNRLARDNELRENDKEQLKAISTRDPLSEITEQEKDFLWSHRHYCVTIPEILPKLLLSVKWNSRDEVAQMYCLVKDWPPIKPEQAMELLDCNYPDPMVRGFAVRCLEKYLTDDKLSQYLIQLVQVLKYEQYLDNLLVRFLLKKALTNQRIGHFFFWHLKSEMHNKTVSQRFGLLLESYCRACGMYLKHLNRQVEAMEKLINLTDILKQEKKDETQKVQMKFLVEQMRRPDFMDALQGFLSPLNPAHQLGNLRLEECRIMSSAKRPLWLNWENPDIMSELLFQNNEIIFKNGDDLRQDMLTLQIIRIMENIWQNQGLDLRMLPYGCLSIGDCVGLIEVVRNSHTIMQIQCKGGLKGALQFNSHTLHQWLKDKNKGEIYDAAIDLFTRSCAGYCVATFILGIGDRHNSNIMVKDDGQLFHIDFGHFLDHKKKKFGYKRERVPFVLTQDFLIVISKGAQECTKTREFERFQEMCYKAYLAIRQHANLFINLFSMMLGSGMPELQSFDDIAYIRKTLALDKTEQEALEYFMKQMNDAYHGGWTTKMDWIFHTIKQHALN

[5] = molecular target: Tyrosine-protein kinase ABL1 (Homo sapiens, UniProt P00519, M351T); test: Binding affinity to phosphorylated ABL1 M351T mutant (unknown origin) assessed as dissociation constant
[6] = Acute toxicity in wild-type mouse assessed as ratio of liver weight to body weight at 1 mg/kg,ip administrated daily for 2 months and after 2 weeks drug withdrawal; format: organism-based; details: in vivo, 1460 h
Outline: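 Liver/body weight ratio in wild-type mice after 1 mg/kg i.p. daily for 2 months, or after a further 2 weeks off drug. n = 6; means ± SD, Student's t test. Vehicle was 0.1% citric acid aqueous solution with 20% Kolliphor HS 15.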

[7] = molecular target: TGF-beta receptor type-2 (Homo sapiens) (UniProt P37173); test: Inhibition of TGFBR2 (unknown origin) assessed as remaining activity at 1 uM by Kinome scan method relative to control
Chain of TGF-beta receptor type-2 (Homo sapiens) (P37173 whole entry): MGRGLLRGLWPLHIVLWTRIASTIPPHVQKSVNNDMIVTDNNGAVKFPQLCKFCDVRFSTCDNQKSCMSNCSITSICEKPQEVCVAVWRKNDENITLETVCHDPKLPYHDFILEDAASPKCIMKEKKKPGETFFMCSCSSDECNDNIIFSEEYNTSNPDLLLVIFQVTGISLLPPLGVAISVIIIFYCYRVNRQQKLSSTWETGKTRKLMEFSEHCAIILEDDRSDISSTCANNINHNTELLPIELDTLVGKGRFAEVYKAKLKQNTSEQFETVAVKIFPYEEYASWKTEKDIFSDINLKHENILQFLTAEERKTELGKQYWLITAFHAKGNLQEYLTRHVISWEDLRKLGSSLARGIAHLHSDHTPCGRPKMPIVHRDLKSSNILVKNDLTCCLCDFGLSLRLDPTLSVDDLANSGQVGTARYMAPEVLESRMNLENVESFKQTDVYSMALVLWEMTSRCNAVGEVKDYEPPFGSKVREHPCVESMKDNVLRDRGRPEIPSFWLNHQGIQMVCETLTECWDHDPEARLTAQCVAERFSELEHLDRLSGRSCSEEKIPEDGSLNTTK

[8] = molecular target: Mitogen-activated protein kinase kinase kinase 11 (Homo sapiens) (UniProt Q16584); test: Inhibition of MLK3 (unknown origin) assessed as remaining activity at 1 uM by Kinome scan method relative to control
[9] = molecular target: Eukaryotic translation initiation factor 2-alpha kinase 1 (Homo sapiens) (UniProt Q9BQI3); test: Inhibition of EIF2AK1 (unknown origin) assessed as remaining activity at 1 uM by Kinome scan method relative to control
[10] = molecular target: Serine/threonine-protein kinase MRCK alpha (Homo sapiens) (UniProt Q5VT25); test: Inhibition of MRCKA (unknown origin) assessed as remaining activity at 1 uM by Kinome scan method relative to control
Chain of Serine/threonine-protein kinase MRCK alpha (Homo sapiens) (Q5VT25 whole entry): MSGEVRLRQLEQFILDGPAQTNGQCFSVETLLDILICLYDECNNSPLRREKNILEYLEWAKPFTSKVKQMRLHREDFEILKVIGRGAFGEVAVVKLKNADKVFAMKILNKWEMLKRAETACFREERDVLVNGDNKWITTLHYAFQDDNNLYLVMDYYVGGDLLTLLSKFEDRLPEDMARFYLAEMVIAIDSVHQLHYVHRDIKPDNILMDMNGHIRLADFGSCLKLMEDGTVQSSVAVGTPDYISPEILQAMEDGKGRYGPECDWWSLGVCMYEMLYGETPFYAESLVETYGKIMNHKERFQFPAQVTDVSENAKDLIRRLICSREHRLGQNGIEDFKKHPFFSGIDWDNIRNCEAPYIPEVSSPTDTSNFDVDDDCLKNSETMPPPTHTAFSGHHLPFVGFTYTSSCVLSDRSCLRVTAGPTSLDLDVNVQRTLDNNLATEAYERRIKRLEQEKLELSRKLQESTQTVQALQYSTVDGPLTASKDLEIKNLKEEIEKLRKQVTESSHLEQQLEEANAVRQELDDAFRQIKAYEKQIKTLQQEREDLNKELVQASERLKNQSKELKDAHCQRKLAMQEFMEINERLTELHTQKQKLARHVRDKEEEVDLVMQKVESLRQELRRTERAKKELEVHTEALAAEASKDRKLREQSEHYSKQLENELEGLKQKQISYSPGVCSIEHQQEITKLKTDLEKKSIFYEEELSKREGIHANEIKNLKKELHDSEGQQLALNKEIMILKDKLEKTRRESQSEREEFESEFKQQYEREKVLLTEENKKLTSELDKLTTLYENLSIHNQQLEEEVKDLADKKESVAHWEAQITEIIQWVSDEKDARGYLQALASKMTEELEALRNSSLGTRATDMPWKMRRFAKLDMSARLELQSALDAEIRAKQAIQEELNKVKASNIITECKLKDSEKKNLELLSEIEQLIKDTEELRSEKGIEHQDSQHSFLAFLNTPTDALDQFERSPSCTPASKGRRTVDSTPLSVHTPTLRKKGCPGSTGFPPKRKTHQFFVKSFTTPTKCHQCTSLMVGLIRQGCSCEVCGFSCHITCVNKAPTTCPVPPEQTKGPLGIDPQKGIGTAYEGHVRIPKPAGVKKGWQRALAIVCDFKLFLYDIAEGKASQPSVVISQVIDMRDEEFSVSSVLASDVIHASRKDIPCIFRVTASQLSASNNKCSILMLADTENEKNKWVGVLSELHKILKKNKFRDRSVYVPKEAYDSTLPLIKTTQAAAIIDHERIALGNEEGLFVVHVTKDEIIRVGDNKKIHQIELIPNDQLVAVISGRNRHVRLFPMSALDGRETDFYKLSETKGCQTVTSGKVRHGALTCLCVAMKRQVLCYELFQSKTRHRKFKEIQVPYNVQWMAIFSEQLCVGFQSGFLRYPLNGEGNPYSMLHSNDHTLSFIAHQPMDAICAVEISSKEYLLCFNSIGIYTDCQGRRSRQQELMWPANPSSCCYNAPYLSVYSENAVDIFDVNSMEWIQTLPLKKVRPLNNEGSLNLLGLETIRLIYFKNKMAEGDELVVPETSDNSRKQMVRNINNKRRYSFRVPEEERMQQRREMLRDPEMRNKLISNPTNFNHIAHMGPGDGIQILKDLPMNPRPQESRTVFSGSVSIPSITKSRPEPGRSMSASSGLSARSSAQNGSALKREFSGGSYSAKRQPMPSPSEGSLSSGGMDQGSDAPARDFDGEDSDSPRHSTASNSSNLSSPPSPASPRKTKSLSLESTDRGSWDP

[11] = molecular target: Cytoplasmic tyrosine-protein kinase BMX (Homo sapiens) (UniProt P51813); test: Inhibition of BMX (unknown origin) assessed as remaining activity at 1 uM by Kinome scan method relative to control; outline: as §1
[12] = molecular target: Dual specificity tyrosine-phosphorylation-regulated kinase 2 (Homo sapiens) (UniProt Q92630); test: Inhibition of DYRK2 (unknown origin) assessed as remaining activity at 1 uM by Kinome scan method relative to control
Chain of Dual specificity tyrosine-phosphorylation-regulated kinase 2 (Homo sapiens) (Q92630 whole entry): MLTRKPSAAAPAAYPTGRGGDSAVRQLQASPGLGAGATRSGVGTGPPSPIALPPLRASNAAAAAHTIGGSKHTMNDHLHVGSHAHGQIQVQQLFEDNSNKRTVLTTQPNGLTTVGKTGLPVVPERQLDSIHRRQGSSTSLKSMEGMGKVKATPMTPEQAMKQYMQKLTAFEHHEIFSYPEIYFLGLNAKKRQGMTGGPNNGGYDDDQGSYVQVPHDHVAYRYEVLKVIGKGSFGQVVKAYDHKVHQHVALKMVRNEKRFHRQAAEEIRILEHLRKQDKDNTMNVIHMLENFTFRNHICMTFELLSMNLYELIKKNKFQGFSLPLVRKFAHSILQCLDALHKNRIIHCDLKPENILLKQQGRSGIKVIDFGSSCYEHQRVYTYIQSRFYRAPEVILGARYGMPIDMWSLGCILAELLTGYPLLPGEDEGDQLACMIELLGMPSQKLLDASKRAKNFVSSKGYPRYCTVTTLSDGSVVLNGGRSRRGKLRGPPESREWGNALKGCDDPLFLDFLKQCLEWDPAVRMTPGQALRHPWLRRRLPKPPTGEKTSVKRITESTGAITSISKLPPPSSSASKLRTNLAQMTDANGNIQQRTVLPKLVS

[13] = molecular target: Fibroblast growth factor receptor 3 (Homo sapiens) (UniProt P22607); test: Inhibition of FGFR3 (unknown origin) assessed as remaining activity at 1 uM by Kinome scan method relative to control
[14] = molecular target: Serine/threonine-protein kinase 33 (Homo sapiens) (UniProt Q9BYT3); test: Inhibition of STK33 (unknown origin) assessed as remaining activity at 1 uM by Kinome scan method relative to control
[15] = molecular target: Serine/threonine-protein kinase SIK2 (Homo sapiens) (UniProt Q9H0K1); test: Inhibition of SIK2 (unknown origin) assessed as remaining activity at 1 uM by Kinome scan method relative to control
[16] = tested on: Mast/stem cell growth factor receptor Kit (Homo sapiens), P10721 [D816H]; test: Inhibition of KIT D816H mutant (unknown origin) assessed as remaining activity at 1 uM by Kinome scan method relative to control
[17] = tested on: Primary hepatocyte; test: Inhibition of MST1/2 (unknown origin) in mouse Primary hepatocyte cells assessed as H2O2 stimulated MOB1 phosphorylation level at 1 to 3 uM by immunoblot analysis; format: cell-based; details: dose 1-3 µM
[18] = molecular target: Serine/threonine-protein kinase DCLK1 (Homo sapiens, UniProt O15075); test: Binding affinity to DCAMKL1 (unknown origin) assessed as dissociation constant
Chain of Serine/threonine-protein kinase DCLK1 (O15075 whole entry): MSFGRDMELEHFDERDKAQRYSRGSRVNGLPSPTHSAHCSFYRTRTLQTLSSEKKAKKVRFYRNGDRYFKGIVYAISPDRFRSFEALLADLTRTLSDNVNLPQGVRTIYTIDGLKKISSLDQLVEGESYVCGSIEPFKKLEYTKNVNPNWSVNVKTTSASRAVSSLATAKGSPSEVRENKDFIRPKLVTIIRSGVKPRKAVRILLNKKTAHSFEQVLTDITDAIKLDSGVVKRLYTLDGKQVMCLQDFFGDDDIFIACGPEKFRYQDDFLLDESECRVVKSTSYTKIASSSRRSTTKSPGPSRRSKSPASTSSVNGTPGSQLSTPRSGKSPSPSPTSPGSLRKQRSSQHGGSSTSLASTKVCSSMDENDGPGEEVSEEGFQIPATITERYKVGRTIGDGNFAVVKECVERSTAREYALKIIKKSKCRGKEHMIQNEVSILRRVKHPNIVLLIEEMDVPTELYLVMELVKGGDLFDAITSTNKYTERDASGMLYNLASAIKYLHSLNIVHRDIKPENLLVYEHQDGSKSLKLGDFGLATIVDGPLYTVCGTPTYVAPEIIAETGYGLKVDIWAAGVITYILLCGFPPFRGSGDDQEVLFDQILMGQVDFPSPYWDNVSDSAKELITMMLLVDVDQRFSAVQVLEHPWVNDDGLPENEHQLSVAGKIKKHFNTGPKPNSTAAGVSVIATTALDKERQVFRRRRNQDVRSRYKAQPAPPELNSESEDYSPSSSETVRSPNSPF

[19] = tested on: Mus musculus; test: Protection against APAP induced liver injury in mouse assessed as increase in survival rate at 1 mg/kg, ip administered at 2.5 hrs […]; format: functional
Outline: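 Wild-type mice given oral APAP 400 mg/kg, then i.p. vehicle, NAC 250 mg/kg, 1 mg/kg test agent, or NAC plus test agent at 1.5 or 2.5 h. Mortality was tracked with n = 10–11 per group, Mantel-Cox test. Separately, TUNEL was done on liver after 200 mg/kg APAP with treatment at 2.5 h.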

[20] = tested on: Mus musculus; test: Protection against human hepatocyte transplanted FRG mouse assessed as Fah-deficient hepatocyte survival at 1 mg/kg, ip administrated once a daily for 28 days by H&E staining based immunohistochemical analysis; format: functional, organism-based; details: Liver, time 28.0 day
[21] = molecular target: Mitogen-activated protein kinase 3 (Homo sapiens) (UniProt P27361); test: Inhibition of ERK1 (unknown origin) assessed as remaining activity at 1 uM by Kinome scan method relative to control
Chain of Mitogen-activated protein kinase 3 (Homo sapiens) (P27361 whole entry): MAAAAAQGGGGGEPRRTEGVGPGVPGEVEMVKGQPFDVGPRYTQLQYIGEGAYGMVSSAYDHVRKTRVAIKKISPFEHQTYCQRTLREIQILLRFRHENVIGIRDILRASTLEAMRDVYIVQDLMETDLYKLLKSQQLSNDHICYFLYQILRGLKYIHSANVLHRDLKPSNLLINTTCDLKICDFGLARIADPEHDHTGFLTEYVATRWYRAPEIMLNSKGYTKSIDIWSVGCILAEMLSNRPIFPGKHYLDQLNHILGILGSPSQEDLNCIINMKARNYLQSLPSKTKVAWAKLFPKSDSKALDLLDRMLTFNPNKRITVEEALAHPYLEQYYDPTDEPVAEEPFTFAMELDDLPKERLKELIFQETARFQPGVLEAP

[22] = molecular target: Fibroblast growth factor receptor 1 (Homo sapiens) (UniProt P11362); test: Inhibition of FGFR1 (unknown origin) assessed as remaining activity at 1 uM by Kinome scan method relative to control
[23] = molecular target: Dual specificity mitogen-activated protein kinase kinase 5 (Homo sapiens) (UniProt Q13163); test: Inhibition of MEK5 (unknown origin) assessed as remaining activity at 1 uM by Kinome scan method relative to control

Work on `CN1C(=O)c2sccc2N(C)c2nc(Nc3ccc(S(N)(=O)=O)cc3)ncc21` yielded an IC50 [1] of 164 nM, an Activity [2] of 32% and an Activity [3] of 100%. The Activity [4] was 57%, the Kd [5] was 42 nM and the Activity [6] was “Toxic”. For the same compound, the Activity [7] was 100%, the Activity [8] was 100% and the Activity [9] was 94%. It also gave an Activity [10] of 76%, an Activity [11] of 90% and an Activity [12] of 84%. For the same compound, the Activity [13] was 98%, the Activity [14] was 97% and the Activity [15] was 100%. The Activity [16] was 85%, the inhibition [17] was “Active” and the Kd [18] was 25 nM. For the same compound, the Activity [19] was roughly 40%, the Activity [20] was “inactive” and the Activity [21] was 100%. It also gave an Activity [22] of 88% and an Activity [23] of 79%.
